Test [1] is filed under the species Mus musculus. As to the kind of experiment: Binding affinity to amyloid beta plaques in transgenic C57BL6 mouse hippocampus expressing APP Swedish mutant/PSEN1 at 370 KBq/100 ul after 1 hr by autoradiographic analysis. It is filed as tissue-based. The following applies: tested as the 18F-labelled form. A digest of the protocol:
(§1)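 Paraffin brain sections from 12-month-old Tg mice (C57BL6, APPswe/PSEN1) and age-matched controls, deparaffinized through xylene and graded ethanol, then PBS (0.2 M, pH 7.4) 30 min. Incubated with 18F tracer (370 KBq per 100 μL) 1 h at room temperature, washed in 40% EtOH, rinsed in water, then phosphor plate exposure 2 h. The same sections were afterwards stained with 0.125% thioflavin S in 10% EtOH for 3 min and washed in 40% EtOH.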

Test [2] in a line: Displacement of [125I]-IMPY from amyloid beta (1 to 42) fibrils after 2 hrs by gamma-counting analysis. In outline: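 Competition binding with aggregated Aβ1-42 fibrils and [125I]IMPY (60000−100000 cpm/100 μL) in 0.05% BSA (1 mL total); inhibitors 10⁻⁴−10^−8.5 M in ethanol. Incubated 37 °C for 2 h, then GF/B vacuum filtration with PBS (0.02 M, pH 7.4) washes and γ counting. Three repeats; IC50 converted to Ki by Cheng−Prusoff.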
Background: Displacement assays read how much labelled ligand stays bound in the presence of the test substance.

For test [3], the species on record is Mus musculus. Nature of the test: Binding affinity to amyloid beta plaques in transgenic C57BL6 mouse cortex expressing APP Swedish mutant/PSEN1 at 370 KBq/100 ul after 1 hr by thioflavinS-staining method. The following applies: tested as the 18F-labelled form. In outline:
as §1

Test [4] is filed under the species Mus musculus. Nature of the test: Binding affinity to amyloid beta plaques in transgenic C57BL6 mouse hippocampus expressing APP Swedish mutant/PSEN1 at 370 KBq/100 ul after 1 hr by thioflavinS-staining method. It is filed as tissue-based. The following applies: tested as the 18F-labelled form. A digest of the protocol: as §1
Test [5] deals with Amyloid-beta precursor protein (Homo sapiens) (UniProt P05067). Nature of the test: Binding affinity to amyloid beta plaques in Alzheimer patient brain at 370 KBq/100 ul after 1 hr by autoradiographic analysis. The following applies: tested as the 18F-labelled form.
Chain of Amyloid-beta precursor protein (Homo sapiens) (P05067 whole entry): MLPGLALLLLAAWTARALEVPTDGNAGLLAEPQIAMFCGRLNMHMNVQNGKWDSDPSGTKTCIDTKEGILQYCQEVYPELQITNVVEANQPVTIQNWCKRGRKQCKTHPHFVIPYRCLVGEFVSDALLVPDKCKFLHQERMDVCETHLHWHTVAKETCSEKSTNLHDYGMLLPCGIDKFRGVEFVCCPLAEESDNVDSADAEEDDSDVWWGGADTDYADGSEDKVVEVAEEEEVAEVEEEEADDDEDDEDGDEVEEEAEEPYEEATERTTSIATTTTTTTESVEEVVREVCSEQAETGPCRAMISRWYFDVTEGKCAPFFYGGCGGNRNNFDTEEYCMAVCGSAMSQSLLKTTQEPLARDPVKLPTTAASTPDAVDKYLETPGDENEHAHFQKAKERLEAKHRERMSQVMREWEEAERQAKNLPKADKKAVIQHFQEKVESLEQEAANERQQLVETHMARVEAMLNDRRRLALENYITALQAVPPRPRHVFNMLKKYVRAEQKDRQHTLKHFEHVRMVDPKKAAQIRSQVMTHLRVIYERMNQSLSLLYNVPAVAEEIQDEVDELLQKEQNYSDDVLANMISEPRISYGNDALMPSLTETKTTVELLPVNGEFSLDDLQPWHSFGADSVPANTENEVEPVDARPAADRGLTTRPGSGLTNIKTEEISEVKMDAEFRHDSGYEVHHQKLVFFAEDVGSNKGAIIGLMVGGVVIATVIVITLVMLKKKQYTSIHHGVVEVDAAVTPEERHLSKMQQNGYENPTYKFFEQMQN
Test [6] is filed under the species Mus musculus. As to the kind of experiment: Binding affinity to amyloid beta plaques in transgenic C57BL6 mouse cortex expressing APP Swedish mutant/PSEN1 at 370 KBq/100 ul after 1 hr by autoradiographic analysis. Conditions: tested as the 18F-labelled form. A digest of the protocol:
as §1

Structures are written as SMILES. pKi: −log10 of the molar value. Calls of active or inactive are those of the source. The calls are words filed in the database; no cut-off is given here.

What is called pKi is the negative decadic logarithm of the Ki, by convention in mol/L. Low values mean a large Ki, high ones a small Ki. As for `CNc1ccc(-c2nc3ccc(OCCOCCOCCF)cc3s2)cn1`, the result (in the test listed under Mus musculus [1]; in the test filed under Mus musculus [3]; in the test listed under Mus musculus [4]; in test [5]; in the test filed under Mus musculus [6]) was Active. In addition, in test [2], the negative logarithm of the Ki (pKi) was 8.03.
